Reference: ChEMBL document CHEMBL4396920, “DL5050, a Selective Agonist for the Human Constitutive Androstane Receptor” (ACS Med Chem Lett, 2019)

Key:
[1] = molecular target: T1, Nuclear receptor subfamily 1 group I member 3 (Homo sapiens, UniProt Q14994); assay: Agonist activity at human CAR in human primary hepatocytes assessed as slight increase in CYP2B6 level at 0.5 to 5 uM incubated for 72 hrs by Western blot analysis; type: cell-based
T1 sequence (Q14994 whole entry): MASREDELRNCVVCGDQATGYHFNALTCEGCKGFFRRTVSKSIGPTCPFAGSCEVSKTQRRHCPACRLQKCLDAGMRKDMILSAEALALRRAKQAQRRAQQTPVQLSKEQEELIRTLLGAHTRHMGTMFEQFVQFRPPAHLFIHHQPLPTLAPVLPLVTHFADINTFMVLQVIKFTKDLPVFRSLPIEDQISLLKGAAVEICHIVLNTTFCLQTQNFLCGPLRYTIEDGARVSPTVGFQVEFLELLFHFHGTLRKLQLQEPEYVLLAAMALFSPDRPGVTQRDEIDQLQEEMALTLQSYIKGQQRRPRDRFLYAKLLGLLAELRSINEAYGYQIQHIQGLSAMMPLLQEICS
Outline: (§1)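 Hepatocytes from liver donor #151, given the same treatments as the mRNA study. CYP2B6 and CYP3A4 protein detected by immunoblotting; representative blots.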

[2] = molecular target: T2, Nuclear receptor subfamily 1 group I member 2 (Homo sapiens, UniProt O75469); assay: Agonist activity at human PXR in human primary hepatocytes assessed as slight increase in CYP3A4 gene expression at 0.5 to 5 uM incubated for 24 hrs by RT-PCR analysis; type: cell-based
T2 sequence (O75469 whole entry): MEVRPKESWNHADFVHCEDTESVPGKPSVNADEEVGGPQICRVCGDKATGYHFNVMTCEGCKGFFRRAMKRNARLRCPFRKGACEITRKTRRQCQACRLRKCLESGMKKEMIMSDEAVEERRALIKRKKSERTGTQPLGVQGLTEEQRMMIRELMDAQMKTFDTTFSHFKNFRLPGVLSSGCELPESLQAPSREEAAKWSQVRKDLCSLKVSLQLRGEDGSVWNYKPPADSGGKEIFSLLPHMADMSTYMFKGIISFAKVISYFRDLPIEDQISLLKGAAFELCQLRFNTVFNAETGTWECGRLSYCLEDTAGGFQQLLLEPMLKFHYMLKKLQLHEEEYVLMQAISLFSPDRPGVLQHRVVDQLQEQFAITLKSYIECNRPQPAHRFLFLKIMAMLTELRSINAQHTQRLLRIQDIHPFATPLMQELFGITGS
Outline: (§2)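 Hepatocytes from human liver donor HL-#151, treated with test compound at 0.5, 1 and 5 μM or vehicle; CITCO (0.5–5 μM), PB (1 mM) and RIF (10 μM) as references. CYP2B6 and CYP3A4 mRNA measured by RT-PCR and normalized to vehicle control. Mean ± SD of three independent experiments.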

[3] = system: HepG2; assay: Cytotoxicity against human HepG2 cells harbouring CYP2B6-hCAR gene assessed as cell viability at 92 uM incubated for 24 hrs by cell titer-Glo cell viability assay; type: ADME, cell-based; details: hepg2, 24 h
[4] = molecular target: T1, Nuclear receptor subfamily 1 group I member 3; assay: Ratio of Emax to EC50 for agonist activity at human CAR transfected in human HepG2 cells cotransfected with CYP2B6 by luciferase reporter gene assay; type: cell-based
Outline: (§3)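 qHTS luciferase reporter assay in a double-stable HepG2-CYP2B6-hCAR line. EC50 and Emax (fold luciferase signal over vehicle/basal) derived by nonlinear regression; Emax/EC50 ratio computed from these. Mean ± SEM of at least three independent experiments in quadruplicate.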

[5] = molecular target: T2, Nuclear receptor subfamily 1 group I member 2; assay: Agonist activity at human PXR transfected in human HepG2 cells cotransfected with CYP3A4 incubated for 23 hrs by luciferase reporter gene assay; type: cell-based
[6] = molecular target: T1, Nuclear receptor subfamily 1 group I member 3; assay: Agonist activity at human CAR in human primary hepatocytes assessed as increase in CYP2B6 gene expression incubated for 24 hrs by RT-PCR analysis; type: cell-based; outline: as §2
[7] = molecular target: T2, Nuclear receptor subfamily 1 group I member 2; assay: Ratio of Emax to EC50 for agonist activity at human PXR transfected in human HepG2 cells cotransfected with CYP3A4 by luciferase reporter gene assay; type: cell-based
[8] = molecular target: T1, Nuclear receptor subfamily 1 group I member 3; assay: Agonist activity at human CAR transfected in human HepG2 cells cotransfected with CYP2B6 incubated for 23 hrs by luciferase reported gene assay; type: cell-based; outline: as §3
[9] = system: HepG2; assay: Cytotoxicity against human HepG2 cells harbouring CYP2B6-hCAR gene assessed as reduction in cell viability at >10 uM incubated for 24 hrs by cell titer-Glo cell viability assay; type: ADME, cell-based; details: hepg2, 24 h
[10] = molecular target: T2, Nuclear receptor subfamily 1 group I member 2; assay: Agonist activity at human PXR in human primary hepatocytes assessed as slight increase in CYP3A4 level at 0.5 to 5 uM incubated for 72 hrs by Western blot analysis; type: cell-based; outline: as §1
[11] = molecular target: T1, Nuclear receptor subfamily 1 group I member 3; assay: Agonist activity at human CAR in human primary hepatocytes assessed as increase in CYP2B6 level incubated for 72 hrs by Western blot analysis; type: cell-based; outline: as §1
[12] = molecular target: T1, Nuclear receptor subfamily 1 group I member 3; assay: Agonist activity at human CAR in human primary hepatocytes assessed as increase in CYP2B6 gene expression at 0.5 to 5 uM incubated for 24 hrs by RT-PCR analysis; type: cell-based; outline: as §2
[13] = molecular target: T2, Nuclear receptor subfamily 1 group I member 2; assay: Agonist activity at human PXR in human primary hepatocytes assessed as increase in CYP3A4 gene expression at 1 mM incubated for 24 hrs by RT-PCR analysis; type: cell-based; details: 1000 µM
Outline: (§4)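 Human primary hepatocytes from liver donor HL-#151 were treated with compound at 0.5, 1 or 5 μM, phenobarbital (1 mM), rifampicin (10 μM) or vehicle. CYP2B6 and CYP3A4 mRNA was measured by RT-PCR and normalized against vehicle control. Results are mean ± SD of three independent experiments.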

[14] = molecular target: T1, Nuclear receptor subfamily 1 group I member 3; assay: Agonist activity at human CAR in human primary hepatocytes assessed as increase in CYP2B6 gene expression at 1 mM incubated for 24 hrs by RT-PCR analysis; type: cell-based; details: 1000 µM; outline: as §4

| Structure (SMILES) | Ratio [4] | EC50 ([8]; read-out: EC50) | Activity [9] | also measured |
| --- | --- | --- | --- | --- |
| Clc1ccc(-c2nc3occn3c2/C=N/OCc2ccc(Cl)c(Cl)c2)cc1 | 10 | 410 nM |  | Activity [1]: Active; Activity [2]: Active; Activity [3]: Non-Toxic; EC50 [5]: 1300 nM; Activity [6]: Dose-dependent effect; Ratio [7]: 1.3 |
| Clc1ccc(CO/N=C/c2c(-c3cccc4ccccc34)nc3sccn23)cc1Cl | 2.3 | 940 nM | Toxic |  |
| Clc1ccc(CO/N=C/c2c(-c3ccc4ccccc4c3)nc3occn23)c(Cl)c1 | 2.3 | 1500 nM | Toxic |  |
| FC(F)(F)c1ccc(CO/N=C/c2c(-c3ccc4ccccc4c3)nc3occn23)cc1 | 6 | 470 nM |  | Activity [3]: Non-Toxic; EC50 [5]: 2000 nM; Ratio [7]: 0.85 |
| CC(C)(C)c1ccc(-c2nc3sccn3c2/C=N/OCc2ccc(Cl)c(Cl)c2)cc1 | 0.83 | 2400 nM | Toxic |  |
| Clc1ccccc1CO/N=C/c1c(-c2ccc3ccccc3c2)nc2occn12 | 3.5 | 1100 nM | Toxic |  |
| FC(F)(F)c1ccc(-c2nc3sccn3c2/C=N/OCc2ccc(Cl)c(Cl)c2)cc1 | 2.6 | 880 nM | Toxic |  |
| Cc1ccc(-c2nc3sccn3c2/C=N/OCc2ccc(Cl)c(Cl)c2)cc1 | 5.5 | 490 nM | Toxic |  |
| Clc1ccc(CO/N=C/c2c(-c3ccc(C4CCCCC4)cc3)nc3sccn23)cc1Cl | < 0.03 | > 100000 nM | Toxic |  |
| Clc1ccc(CO/N=C/c2c(-c3ccc4ccccc4c3)nc3sccn23)cc1Cl | 6.1 | 380 nM | Toxic |  |
| CC1(C)CCC(C)(C)c2cc(-c3nc4sccn4c3/C=N/OCc3ccc(Cl)c(Cl)c3)ccc21 |  |  | Toxic | EC50 [5]: 3600 nM; Ratio [7]: 0.64; EC50 ([8]; hepg2): Not Active |
| Clc1ccc(CO/N=C/c2c(-c3ccc4ccccc4c3)nc3occn23)cc1 | 4.2 | 990 nM | Toxic |  |
| Clc1ccc(CO/N=C/c2c(-c3ccccc3)nc3sccn23)cc1Cl | 4 | 580 nM | Toxic |  |
| COc1ccc(-c2nc3sccn3c2/C=N/OCc2ccc(Cl)c(Cl)c2)cc1 | 4.9 | 490 nM | Toxic |  |
| Clc1ccc(CO/N=C/c2c(-c3ccc4ccccc4c3)nc3occn23)cc1Cl | 10 | 370 nM |  | Activity [2]: Active; Activity [3]: Non-Toxic; Activity [10]: Active; EC50 [5]: 5900 nM; Activity [6]: Dose-dependent effect; Activity [11]: Dose-dependent effect; Ratio [7]: 0.37 |
| Clc1cccc(-c2nc3sccn3c2/C=N/OCc2ccc(Cl)c(Cl)c2)c1 | 2.1 | 1100 nM | Toxic |  |
| CC(C)c1ccc(-c2nc3sccn3c2/C=N/OCc2ccc(Cl)c(Cl)c2)cc1 | 5.1 | 590 nM | Toxic |  |
| Fc1c(F)c(F)c(CO/N=C/c2c(-c3ccc4ccccc4c3)nc3occn23)c(F)c1F | 1.8 | 1700 nM | Toxic |  |
| CC(C)(C)c1ccc(CO/N=C/c2c(-c3ccc4ccccc4c3)nc3occn23)cc1 | 0.29 | 7900 nM | Toxic |  |
| Clc1ccc(CO/N=C/c2c(-c3ccc(-c4ccccc4)cc3)nc3sccn23)cc1Cl |  |  | Toxic | EC50 [5]: 57000 nM; Ratio [7]: 0.06; EC50 ([8]; hepg2): Not Active |
| Clc1ccc(CO/N=C/c2c(-c3ccc(Br)cc3)nc3sccn23)cc1Cl | 5 | 480 nM | Toxic |  |
| Fc1ccc(-c2nc3sccn3c2/C=N/OCc2ccc(Cl)c(Cl)c2)cc1 | 3.9 | 670 nM | Toxic |  |
| C(=N\OCc1ccccc1)/c1c(-c2ccc3ccccc3c2)nc2occn12 | 5.2 | 840 nM |  | Activity [3]: Non-Toxic; EC50 [5]: 7300 nM; Ratio [7]: 1 |
| COc1ccc(CO/N=C/c2c(-c3ccc4ccccc4c3)nc3occn23)cc1 | 0.75 | 4400 nM | Toxic |  |
| CCc1nc2sccn2c1/C=N/OCc1ccc(Cl)c(Cl)c1 | 1.4 | 2600 nM | Toxic |  |
| C(=N\OC1Cc2ccccc2C1)/c1c(-c2ccc3ccccc3c2)nc2occn12 | 3.8 | 980 nM | Toxic |  |
| N#Cc1ccc(-c2nc3sccn3c2/C=N/OCc2ccc(Cl)c(Cl)c2)cc1 | 0.65 | 3400 nM | Toxic |  |
| C(=N\OCc1ccc(Oc2ccccc2)cc1)/c1c(-c2ccc3ccccc3c2)nc2occn12 |  |  | Toxic | EC50 [5]: 1100 nM; Ratio [7]: 1.6; EC50 ([8]; hepg2): Not Active |
| Clc1ccc(-c2nc3sccn3c2/C=N/OCc2ccc(Cl)c(Cl)c2)cc1 |  |  | Toxic | Activity [12]: Active; EC50 [5]: 990 nM |
| CCC1(c2ccccc2)C(=O)NC(=O)NC1=O [PHENOBARBITAL] |  |  |  | Activity [13]: Active; Activity [14]: Active |
